Measurements gathered from unrelated publications.
Compare with care: the assays were run in different laboratories.
Target: Dual specificity mitogen-activated protein kinase kinase 2 (MAP2K2, Homo sapiens, UniProt P36507)

CCCCC(=O)Nc1ccc(-c2ccc3ncn(CCC)c(=O)c3c2)cn1  remaining binding (binding; competition with immobilised ligand; 0.5 µM): 68%
COc1ccc2oc(-c3ccc4nc(N)oc4c3)c/c(=N\c3ccccc3NC(=O)CCN)c2c1  remaining binding (binding; 1 µM): 106%
C#Cc1cc(-c2cc(Nc3nc(N[C@@H](C)c4ccc(F)cn4)ncc3Cl)n[nH]2)ccc1C=O  inhibition (enzyme activity; inhibitor; 0.2 µM): 20.9%
C=CC(=O)N1CCC([C@@H]2CCNc3c(C(N)=O)c(-c4ccc(Oc5ccccc5)cc4)nn32)CC1  inhibition (enzyme activity; inhibitor; 1 µM): 99%
N#Cc1ccc(NC(=O)Nc2ccccc2)cc1  remaining binding (cell-free assay; competition with immobilised ligand; 25 µM): 64%
CN1CCN(C(=O)c2ccc(NC(=O)Nc3ccc(N(C)c4ccnc(Nc5ccc(CS(C)(=O)=O)cc5)n4)cc3)cc2)CC1  remaining binding (binding; competition with immobilised ligand; 1 µM): 40%
Cc1cc(O)c(-c2ccc([C@@H](C)CN(C)C)cc2)c2c1[nH]c(=O)c1sccc12  inhibition (enzyme activity; inhibitor; 0.1 µM): 24.2%
CC(C)S(=O)(=O)c1ccc2nccc(Nc3ccc4sc(C5CCCC5)nc4c3)c2c1  activity vs control (enzyme activity; inhibitor; 1 µM): 98%
COc1ccc2[nH]c3c4[nH]c5ccc(OC)cc5c4c4c(c3c2c1)C(=O)NC4=O  remaining binding (binding; competition with immobilised ligand; 1 µM): 59%
CO[C@@H]1[C@H](N(C)C(=O)c2ccccc2)C[C@H]2O[C@]1(C)n1c3ccccc3c3c4c(c5c6ccccc6n2c5c31)C(=O)NC4  inhibition (enzyme activity; inhibitor; 1 µM): 20%
